This is an account of results in ChEMBL document CHEMBL1153971, “Design, synthesis, biological evaluation and molecular modelling studies of novel quinoline derivatives against Mycobacterium tuberculosis” (Bioorg Med Chem, 2009).

Series [1] has as its system Mycobacterium tuberculosis. Description: Antimycobacterial activity against Mycobacterium tuberculosis H37Rv ATCC 27294 at 6.25 ug/mL by radiometric method. The format is functional.
Series [2] concerns Mycobacterium tuberculosis. Description: Antimycobacterial activity against Mycobacterium tuberculosis H37Rv ATCC 27294 assessed as growth inhibition at 6.25 ug/mL after 7 to 9 days by radiometric method. Particulars: read-out: GI. It is filed as functional. A digest of the protocol:
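Single-concentration screen against H37Rv (ATCC 27294) by the BACTEC 460 radiometric method. Compound was added once at 6.25 µg/mL on day one. […] DMSO was the vehicle.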

A short description of series [3]: Cytotoxicity against human THP1 cells assessed as cell viability at 10 ug/100 mL after 72 hrs by MTT assay. Particulars: THP-1 cells, read-out: Activity. It is filed as cell-based. The gist of the method: (§1)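 Monocytic THP-1 cells were seeded at 10,000 cells/100 µL and cultured at 37 °C in 5% CO2. Compounds were added at 1 or 10 µg/100 µL, with medium plus DMSO as live control. After 24 or 72 h, MTT (stock 5 mg/mL) was added for 4 h, then isopropanol. Absorbance was read at 540 nm and reported as percent viability. Triplicates, mean of three readings.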
A general note: Tetrazolium assays rely on reduction of a dye to a coloured formazan, in cell work by metabolically active cells.

Series [4] relates to Mycobacterium tuberculosis. Description: Antimycobacterial activity against Mycobacterium tuberculosis H37Rv ATCC 27294 assessed as growth index at 6.25 ug/mL after 4 days by radiometric method. It is filed as functional. The gist of the method: (§2)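 M. tuberculosis H37Rv (ATCC 27294) in a BACTEC 460 radiometric culture. A single 6.25 µg/mL dose was given on day 1. Growth index was read daily from day 1 to day 9 against an untreated culture and an isoniazid-treated culture under identical conditions. Three independent readings were taken. Compounds were dissolved in DMSO.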

Series [5] in a line: Cytotoxicity against human THP1 cells assessed as cell viability at 10 ug/100 mL after 24 hrs by MTT assay. The format is cell-based. The following applies: THP-1 cells, read-out: Activity. A digest of the protocol: as §1
Series [6] can be described thus: Cytotoxicity against human THP1 cells assessed as cell viability at 1 ug/100 mL after 72 hrs by MTT assay. It is filed as cell-based. The following applies: THP-1 cells, read-out: Activity. A digest of the protocol:
as §1

Series [7] relates to Mycobacterium tuberculosis. Description: Antimycobacterial activity against Mycobacterium tuberculosis H37Rv ATCC 27294 by radiometric method. It is filed as functional. A digest of the protocol:
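MIC against H37Rv by the BACTEC radiometric method. Five concentrations were tested: 6.25, […], 1.56, 0.78 and 0.39 µg/mL. Compounds were dissolved in DMSO.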

For series [8], the system named is Mycobacterium tuberculosis. The series is described as follows: Antimycobacterial activity against Mycobacterium tuberculosis H37Rv ATCC 27294 assessed as growth index at 6.25 ug/mL after 1 day by radiometric method. The format is functional. A digest of the protocol:
as §2

For series [9], the system named is Mycobacterium tuberculosis. Description: Antimycobacterial activity against Mycobacterium tuberculosis H37Rv ATCC 27294 assessed as growth index at 6.25 ug/mL after 3 days by radiometric method. The format is functional. A digest of the protocol:
as §2

Series [10] has as its system Mycobacterium tuberculosis. The series is described as follows: Antimycobacterial activity against Mycobacterium tuberculosis H37Rv ATCC 27294 assessed as growth index at 6.25 ug/mL after 6 days by radiometric method. It is filed as functional. The gist of the method: as §2
For series [11], the system named is Mycobacterium tuberculosis. Description: Antimycobacterial activity against Mycobacterium tuberculosis H37Rv ATCC 27294 assessed as growth index at 6.25 ug/mL after 2 days by radiometric method. It is filed as functional. The gist of the method: as §2
Series [12] can be described thus: Cytotoxicity against human THP1 cells assessed as cell viability at 1 ug/100 mL after 24 hrs by MTT assay. It is filed as cell-based. The following applies: THP-1 cells, read-out: Activity. A digest of the protocol: as §1
The test system of series [13] is Mycobacterium tuberculosis. The series is described as follows: Antimycobacterial activity against Mycobacterium tuberculosis H37Rv ATCC 27294 assessed as growth index at 6.25 ug/mL after 8 days by radiometric method. The format is functional. The gist of the method:
as §2

For series [14], the system named is Mycobacterium tuberculosis. Description: Antimycobacterial activity against Mycobacterium tuberculosis H37Rv ATCC 27294 assessed as growth index at 6.25 ug/mL after 9 days by radiometric method. It is filed as functional. The gist of the method: as §2
In series [15] the test system is Mycobacterium tuberculosis. Description: Antimycobacterial activity against Mycobacterium tuberculosis H37Rv ATCC 27294 assessed as growth index at 6.25 ug/mL after 7 days by radiometric method. The format is functional. The gist of the method:
as §2

Series [16] has as its system Mycobacterium tuberculosis. The series is described as follows: Antimycobacterial activity against Mycobacterium tuberculosis H37Rv ATCC 27294 assessed as growth index at 6.25 ug/mL after 5 days by radiometric method. The format is functional. A digest of the protocol: as §2

Molecules are shown by their SMILES. In brackets after ≈: the same amount, converted by molar mass.

In general, inhibition refers to the drop in the measured response relative to a control, in per cent. As to `CCOC(=O)C1CCN(C(c2ccccc2)c2cc3cc(Br)ccc3nc2OC)CC1` (centres undefined), at 6.25 µg/mL the inhibition in series [1] was 16%.
On the same count and under the same terms, the same measure for `COc1nc2ccc(Br)cc2cc1C(c1ccccc1)N1CCCCC1` (centres undefined): 53%.
On the same count and under the same terms, in the case of `CCOC(=O)C(c1cccc2ccccc12)C(c1ccccc1)c1cc2cc(Br)ccc2nc1OC` (mixture of isomers) it was 0%.
In the case of `NNC(=O)c1ccncc1` [ISONIAZID], the inhibition of growth at 6.25 µg/mL in series [2] turned out to be 99.3%.
As for `COc1nc2ccc(Br)cc2cc1C(c1ccccc1)n1nnnc1C` (centres undefined), testing at 6.25 µg/mL in series [1] gave an inhibition of 14%.
On the same count and under the same terms, in the case of `COC(=O)C(C(=O)N1CCN(c2cccc(C(F)(F)F)c2)CC1)C(c1ccccc1)c1cc2cc(Br)ccc2nc1OC` (centres undefined) it was 8%.
For `COc1nc2ccc(Br)cc2cc1C(NCc1ccncc1)c1ccccc1` (centres undefined), the inhibition at 6.25 µg/mL in series [1] worked out at 17%.
`COC(=O)C(C(=O)N1CCOCC1)C(c1ccccc1)c1cc2cc(Br)ccc2nc1OC` (centres undefined) returned an inhibition at 6.25 µg/mL in series [1] of 5%.
In the case of `COc1nc2ccc(Br)cc2cc1C(c1ccccc1)n1ccc2ccccc21` (centres undefined), in series [1], testing at 6.25 µg/mL gave an inhibition of 8%.
Broadly, the MIC is the lowest concentration that inhibits growth of the organism. A lower MIC goes with greater potency. In the case of `COc1nc2ccc(Br)cc2cc1C(c1ccccc1)N1CCN(c2cccc(C(F)(F)F)c2)CC1` (centres undefined), in [3], the viability at 72 h, 10 ug/100 mL turned out to be 97%. For the same molecule, the Growth_index is on record as 0 in [4]; 1 in series [8]; 0 in series [9]; 0 in series [10]; 0 in series [11]; 0 in [13]. The Growth_index in series [14], in series [15] and in series [16] was 0 in each case. In [5], the viability at 24 h, 10 ug/100 mL was found to be 97%. In series [1], this molecule came in with an inhibition at 6.25 µg/mL of 100%. In series [6], the viability at 72 h, 1 ug/100 mL came out at 100%. Further, the MIC in series [7] was determined as 6.25 µg/mL (≈ 11.2 µM). Also, the viability at 24 h, 1 ug/100 mL in [12] came to 87%. In series [2], the inhibition of growth at 6.25 µg/mL was determined as 100%.
Consider `CCOC(=O)C1CCCN1C(c1ccccc1)c1cc2cc(Br)ccc2nc1OC` (centres undefined), for which testing at 6.25 µg/mL in [1] gave an inhibition of 18%.
For the molecule `COc1nc2ccc(Br)cc2cc1C(c1ccccc1)n1cccn1` (racemic), the viability at 72 h, 10 ug/100 mL in series [3] amounted to 98%. In addition, the Growth_index was determined as 0 in series [4]; 1 in series [8]; 0 in series [9]; 0 in [10]; 0 in series [11]; 0 in series [13]. Moreover, the Growth_index in series [14], in series [15] and in series [16] was 0 each time. In addition, the viability at 24 h, 10 ug/100 mL in series [5] was determined as 75%. The same molecule gave an inhibition at 6.25 µg/mL in series [1] of 99.5%. For the same molecule, the viability at 72 h, 1 ug/100 mL in series [6] was determined as 100%. In [7], 6.25 µg/mL (≈ 15.9 µM) was the least that counted as inhibitory (MIC). In series [12], the viability at 24 h, 1 ug/100 mL was found to be 71%. Further, in [2], the inhibition of growth at 6.25 µg/mL stood at 99.5%.
Regarding `COc1nc2ccc(Br)cc2cc1C(Nc1ccc2oc(=O)ccc2c1)c1ccccc1` (racemic), in series [3], the viability at 72 h, 10 ug/100 mL stood at 100%. Besides, the Growth_index in series [4] is 45; in series [8], 15; in series [9], 37; in [10], 48; in series [11], 27; in series [13], 53. Besides, the Growth_index was 55 in series [14], 53 in [15] and 52 in series [16]. Besides, the viability at 24 h, 10 ug/100 mL in series [5] turned out to be 100%. The inhibition at 6.25 µg/mL in [1] was 92.5%. In addition, the viability at 72 h, 1 ug/100 mL in [6] was found to be 100%. In series [7], this molecule had an MIC of 6.25 µg/mL (≈ 12.8 µM). The viability at 24 h, 1 ug/100 mL in [12] worked out at 100%. For the same molecule, in series [2], the inhibition of growth at 6.25 µg/mL worked out at 92.5%.
The molecule `COC(=O)C(C(=O)N1CCCCC1)C(c1ccccc1)c1cc2cc(Br)ccc2nc1OC` (centres undefined) registered an inhibition at 6.25 µg/mL in series [1] of 11%.
Same read-out and setting: in the case of `COc1nc2ccc(Br)cc2cc1C(c1ccccc1)N1CCOCC1` (centres undefined) it was 69%; in that of `COC(=O)C(C(=O)N1CCCC1)C(c1ccccc1)c1cc2cc(Br)ccc2nc1OC` (centres undefined), 5%.
For `COc1nc2ccc(Br)cc2cc1C(c1ccccc1)n1ccnc1` (racemic), in series [3], the viability at 72 h, 10 ug/100 mL amounted to 67%. Also, the Growth_index amounted to 28 in [4]; 12 in [8]; 25 in series [9]; 33 in series [10]; 22 in series [11]; 35 in series [13]. Moreover, the Growth_index was 56 in series [14], 35 in [15] and 34 in series [16]. In addition, in series [5], the viability at 24 h, 10 ug/100 mL is 56%. Besides, the inhibition at 6.25 µg/mL in series [1] was 94.2%. In addition, the viability at 72 h, 1 ug/100 mL in [6] came out at 67%. The same molecule yielded an MIC in series [7] of 6.25 µg/mL (≈ 15.9 µM). Also, the viability at 24 h, 1 ug/100 mL in series [12] is 74%. Also, the inhibition of growth at 6.25 µg/mL in [2] amounted to 94.2%.
On to `COc1nc2ccc(Br)cc2cc1C(c1ccccc1)n1cnc([N+](=O)[O-])c1` (centres undefined), for which, in series [1], the inhibition at 6.25 µg/mL is 14%.
Same read-out and setting: in the case of `COC(=O)C(C(=O)n1cccn1)C(c1ccccc1)c1cc2cc(Br)ccc2nc1OC` (mixture of isomers) it was 22%.
